Measured values as given in article PMC4696769 (Biochemistry, 2015).
“And” between values parts separate entries of the source, which are not always exact repeats. Identical values can stand only once.

What was measured:
P133R AKR1D1 [1] = target: T1, P133R AKR1D1 (Homo sapiens, UniProt P51857, P133R); experiment: Steroid binding, quenching of energy transfer band of E·NADPH complex
WT AKR1D1 [2] = target: T2, WT AKR1D1 (Homo sapiens, UniProt P51857); experiment: as above
P133R AKR1D1 [3] = target: T1, P133R AKR1D1; experiment: Multiple turnover reactions, stopped-flow transient kinetics; format: biochemical; conditions: 10 mM potassium phosphate buffer, pH 7, 37 °C
WT AKR1D1 [4] = target: T2, WT AKR1D1; experiment: Multiple turnover reactions, stopped-flow transient kinetics; format: biochemical; conditions: 10 mM potassium phosphate buffer, pH 7, 37 °C
Outline: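 Multiple-turnover reactions in stopped-flow. […] Both solutions in 10 mM KPi pH 7.0 with 4% acetonitrile at 37 °C. […] At least three traces averaged, fit to a linear or burst-plus-linear equation giving pseudo-first-order kburst and […] kss.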

WT AKR1D1 [5] = target: T2, WT AKR1D1; experiment: Steady-state kinetic analysis of steroid reduction; format: biochemical; conditions: for kcat: pH 7.0, 37 °C, 7.2 μM NADPH; for Ki: Ki (substrate inhibition; dissociation constant for substrate from the E-NADP+ complex)
P133R AKR1D1 [6] = target: T1, P133R AKR1D1; experiment: Steady-state kinetic analysis of steroid reduction; conditions: for kcat: P133R
WT AKR1D1 [7] = target: T2, WT AKR1D1; experiment: Cofactor binding, quenching of intrinsic protein fluorescence; conditions: pH 7.0, 37 °C
P133R AKR1D1 [8] = target: T1, P133R AKR1D1; experiment: as above; conditions: pH 7.0, 37 °C
P133R AKR1D1 [9] = target: T1, P133R AKR1D1; experiment: Ligand chase experiment of cofactor; format: binding
WT AKR1D1 [10] = target: T2, WT AKR1D1; experiment: Ligand chase experiment of cofactor; format: binding; conditions: pH 7.0, 37 °C
[11] = substrate: CC(C)CCC[C@@H](C)[C@H]1CC[C@H]2[C@@H]3[C@H](O)CC4=CC(=O)CC[C@]4(C)[C@H]3CC[C@]12C; experiment: purified protein, by the assay type; conditions: other: P133R, pH 7.0, 37.0 °C

T2 sequence (P51857 whole entry): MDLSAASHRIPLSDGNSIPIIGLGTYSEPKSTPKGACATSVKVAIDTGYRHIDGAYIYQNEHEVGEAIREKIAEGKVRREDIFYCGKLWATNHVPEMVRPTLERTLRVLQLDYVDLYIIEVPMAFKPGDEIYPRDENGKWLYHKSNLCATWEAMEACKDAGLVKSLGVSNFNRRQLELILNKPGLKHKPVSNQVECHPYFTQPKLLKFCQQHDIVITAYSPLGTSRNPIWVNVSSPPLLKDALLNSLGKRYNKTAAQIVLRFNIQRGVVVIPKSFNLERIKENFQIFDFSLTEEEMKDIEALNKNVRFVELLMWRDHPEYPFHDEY

CC(C)(C)NC(=O)[C@H]1CC[C@H]2[C@@H]3CC[C@H]4NC(=O)C=C[C@]4(C)[C@H]3CC[C@]12C [finasteride] showed a Kd (P133R AKR1D1 [1]) of 14.2 ± 1.3 µM and a Kd (WT AKR1D1 [2]) of 3.7 ± 0.2 µM.

In the case of C[C@]12CCC(=O)C=C1CC[C@@H]1[C@@H]2C(=O)C[C@@]2(C)[C@H]1CC[C@]2(O)C(=O)CO [cortisone], the kss (P133R AKR1D1 [3]) is reported as 0.040 ± 0.001 s⁻¹, the kss (WT AKR1D1 [4]) is reported as 0.048 ± 0.001 s⁻¹ and the “reduction in Kd versus 7α-hydroxycholest-4-en-3-one” value (WT AKR1D1 [2]; WT) is reported as 4 fold.

CC(C)CCC[C@@H](C)[C@H]1CC[C@H]2[C@@H]3[C@H](O)CC4=CC(=O)CC[C@]4(C)[C@H]3CC[C@]12C [7α-hydroxycholest-4-en-3-one] showed a kss (P133R AKR1D1 [3]) of 0.004 ± 0.001 s⁻¹, a kcat (WT AKR1D1 [5]; 10 mM KPi) of 0.017 ± 0.001 s⁻¹ and a kcat (WT AKR1D1 [5]; 100 mM KPi) of 0.020 ± 0.002 s⁻¹. For the same molecule, the Ki (WT AKR1D1 [5]; 10 mM KPi) was 55 ± 14 µM, the Ki (WT AKR1D1 [5]; 100 mM KPi) was 46 ± 18 µM and the kss (WT AKR1D1 [4]) was 0.010 ± 0.002 s⁻¹. The Ki (P133R AKR1D1 [6]) was 51 ± 27 µM, the “kcat WT/P133R” value (P133R AKR1D1 [6]; 10 mM KPi) was 10 and the “kcat WT/P133R” value (P133R AKR1D1 [6]; 100 mM KPi) was 6.7. For the same molecule, the “kcat/Km WT/P133R (fold decrease in catalytic efficiency)” value (P133R AKR1D1 [6]; 100 mM KPi) was 13 and 13.3, the kcat (P133R AKR1D1 [6]; 10 mM KPi) was 0.0017 ± 0.0001 s⁻¹ and the kcat (P133R AKR1D1 [6]; 100 mM KPi, apparent value, enzyme not saturated with NADPH) was 0.0030 ± 0.0005 s⁻¹. The Kd (P133R AKR1D1 [1]) was 13.6 ± 1.9 µM and the Kd (WT AKR1D1 [2]) was 2.2 ± 0.3 µM.

For NC(=O)c1ccc[n+]([C@@H]2O[C@H](COP(=O)([O-])OP(=O)(O)OC[C@H]3O[C@@H](n4cnc5c(N)ncnc54)[C@H](OP(=O)(O)O)[C@@H]3O)[C@@H](O)[C@H]2O)c1 [NADP^+], the Kd (WT AKR1D1 [7]; 10 mM KPi) was 0.0043 ± 0.0006 µM, the Kd (WT AKR1D1 [7]; 100 mM KPi) was 0.237 ± 0.005 µM and the Kd (P133R AKR1D1 [8]; 10 mM KPi) was 0.08 ± 0.006 µM. For the same molecule, the Kd (P133R AKR1D1 [8]; 100 mM KPi) was 27.1 ± 1.3 µM, the “koff (rate of NADP+ release)” value (P133R AKR1D1 [9]; 10 mM KPi) was 8.9 ± 0.2 s⁻¹ and the “koff (rate of NADP+ release)” value (P133R AKR1D1 [9]; 100 mM KPi, too fast for instrument (dead time ~1.8 ms)) was over 50 s⁻¹. The “koff (rate of NADP+ release)” value (WT AKR1D1 [10]; 10 mM KPi) was 0.164 ± 0.007 s⁻¹ and the “koff (rate of NADP+ release)” value (WT AKR1D1 [10]; 100 mM KPi) was 0.28 s⁻¹ and 0.276 ± 0.008 s⁻¹.

With NC(=O)C1=CN([C@@H]2O[C@H](COP(=O)(O)OP(=O)(O)OC[C@H]3O[C@@H](n4cnc5c(N)ncnc54)[C@H](O)[C@@H]3O)[C@@H](O)[C@H]2O)C=CC1 [NADH] the Kd (WT AKR1D1 [7]; 10 mM KPi) was 24.8 ± 1.7 µM, the Kd (WT AKR1D1 [7]; 100 mM KPi) was 34.8 ± 3.5 µM and the Kd (P133R AKR1D1 [8]; 10 mM KPi) was 28.4 ± 1.9 µM. For the same molecule, the Kd (P133R AKR1D1 [8]; 100 mM KPi) was 34.5 ± 3.8 µM.

B1: P133R AKR1D1 (Homo sapiens; P133R) (protein)
chain: MDLSAASHRIPLSDGNSIPIIGLGTYSEPKSTPKGACATSVKVAIDTGYRHIDGAYIYQNEHEVGEAIREKIAEGKVRREDIFYCGKLWATNHVPEMVRPTLERTLRVLQLDYVDLYIIEVPMAFKPGDEIYRRDENGKWLYHKSNLCATWEAMEACKDAGLVKSLGVSNFNRRQLELILNKPGLKHKPVSNQVECHPYFTQPKLLKFCQQHDIVITAYSPLGTSRNPIWVNVSSPPLLKDALLNSLGKRYNKTAAQIVLRFNIQRGVVVIPKSFNLERIKENFQIFDFSLTEEEMKDIEALNKNVRFVELLMWRDHPEYPFHDEY
In the case of B1, the Km ([11]; 10 mM KPi) is reported as 2.4 ± 0.7 (WT/P133R 0.42) μM and the Km ([11]; 100 mM KPi, apparent value) is reported as 1.0 ± 0.4 (WT/P133R 0.5) μM.
